PMI activator: activators of human PMI, primary screen, biochemical, fluorescence intensity, near-Km mannose 6-phosphate | Mannose-6-phosphate isomerase (Homo sapiens), P34949 | 0.005% of 190,000 active | activation factor at 20 µM | purified human PMI, coupled resazurin fluorescence, 20 min; stronger effect = higher value; 1 = vehicle control, 0 substrate-free wells;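 active = activation factor of 2 or more at 20 µM, relative to plate controls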
Target sequence (P34949 whole entry, looked up): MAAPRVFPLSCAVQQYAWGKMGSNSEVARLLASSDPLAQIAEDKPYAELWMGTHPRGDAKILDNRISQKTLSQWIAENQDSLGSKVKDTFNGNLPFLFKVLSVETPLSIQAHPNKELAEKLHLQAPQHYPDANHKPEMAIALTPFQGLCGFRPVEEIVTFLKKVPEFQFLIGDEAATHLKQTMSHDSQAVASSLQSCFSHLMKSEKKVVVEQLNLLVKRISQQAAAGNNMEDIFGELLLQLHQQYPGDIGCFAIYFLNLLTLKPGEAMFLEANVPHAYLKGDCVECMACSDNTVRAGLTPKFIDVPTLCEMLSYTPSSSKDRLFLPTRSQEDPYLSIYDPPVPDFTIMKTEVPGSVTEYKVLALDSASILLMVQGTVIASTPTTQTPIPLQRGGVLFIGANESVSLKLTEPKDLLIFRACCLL
TNAP inh hi DEA: human TNAP enzyme inhibitors, primary screen, biochemical, luminescent, high phosphate acceptor level, uHTS; Alkaline phosphatase, tissue-nonspecific isozyme (Homo sapiens), P05186; purified TNAP, CDP-star luminescence, 1 M DEA; inhibition, % at 20 µM; 0.03% of 200,000 active;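 active = over 50% inhibition of tissue-nonspecific alkaline phosphatase at 20 µM in the single-dose screen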
TNAP inh no acc: human TNAP enzyme inhibitors, primary screen, biochemical, luminescent, no phosphate acceptor, uHTS; inhibition, % at 20 µM; 0.26% of 200,000 active; purified TNAP, CDP-star luminescence, 30 min; Alkaline phosphatase, tissue-nonspecific isozyme (Homo sapiens), P05186;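 active = tissue-nonspecific alkaline phosphatase inhibition above about 50% at 20 µM in the single-dose screen, limit read from the data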
PMI act hi M6P: human PMI activators, high substrate, primary screen, biochemical, fluorescence intensity, near-saturating mannose 6-phosphate. 0.34% of 190,000 active. coupled PMI enzyme assay, resazurin fluorescence, 20 min; stronger effect = higher value; 1 = untreated enzyme, 0 = substrate-free blank. Mannose-6-phosphate isomerase (Homo sapiens), P34949. activation factor at 20 µM;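 active = activation factor of 2 or more at 20 µM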
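Test system – human PMI in coupled enzyme assay · Timing – 20 min incubation at room temperature · Detection – Diaphorase-driven resazurin-to-resorufin fluorescence, excitation 544, emission 590 nm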
TNAP act hi DEA: TNAP activators at high phosphate acceptor level, primary screen, biochemical, luminescence, uHTS | Alkaline phosphatase, tissue-nonspecific isozyme (Homo sapiens), P05186 | activation factor at 20 µM | purified TNAP, CDP-star luminescence, 1 M DEA, 30 min; stronger effect = higher value; 0 = EDTA background, 1 = DMSO-only activity | 200,000 tested, under 10 active;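 active = activation factor at least 2 at 20 µM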
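Dosing: 20 µM single point. System: human TNAP. Amount: TNAP 1/800 final. Incubation: 30 min, room temperature. Read-out: TNAP activation factor scaled between EDTA and DMSO control wells. Signal: luminescence from CDP-star hydrolysis. Medium: 1 M DEA, pH 9.8, Mg2+, Zn2+. Control set: EDTA negative control, DMSO positive control.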
A number is an active result. Hits are enriched below; roughly 0.6% of the tested compounds scored in any of these assays.

For COc1ccc(C(C(N)=O)c2ncc(C(F)(F)F)cc2Cl)cc1 (configuration not stated) the results were PMI activator inactive, TNAP inh hi DEA inactive, TNAP inh no acc inactive, PMI act hi M6P inactive and TNAP act hi DEA inactive.
Screening CC(C)NC(=O)NC(=O)COC(=O)c1ncc(Cl)c(Cl)c1Cl returned PMI activator inactive, TNAP inh hi DEA inactive, TNAP inh no acc inactive, PMI act hi M6P inactive and TNAP act hi DEA inactive.
O=C1C2CC=CCC2C(=O)N1c1n[nH]c(-c2ccccc2)n1 (configuration not stated) was read as PMI activator inactive, TNAP inh hi DEA inactive, TNAP inh no acc 97, PMI act hi M6P inactive and TNAP act hi DEA inactive.
Screening CCOC(=O)c1cc(NC(=O)c2ccccc2)c(=O)oc1C(F)(F)F returned PMI activator inactive, TNAP inh hi DEA inactive, TNAP inh no acc inactive, PMI act hi M6P 2.2 and TNAP act hi DEA inactive.
For COc1cc(C(c2c(C)[nH][nH]c2=O)c2c(C)[nH][nH]c2=O)cc(OC)c1OC the results were PMI activator inactive, TNAP inh hi DEA inactive, TNAP inh no acc inactive, PMI act hi M6P inactive and TNAP act hi DEA inactive.
For COc1ccc(C2c3c(oc4ccccc4c3=O)C(=O)N2Cc2ccncc2)cc1 (configuration not stated) the results were PMI activator inactive, TNAP inh hi DEA inactive, TNAP inh no acc inactive, PMI act hi M6P inactive and TNAP act hi DEA inactive.
`Cc1ccc(S(=O)(=O)c2ccc(NN)cc2)cc1` gave PMI activator inactive, TNAP inh hi DEA inactive, TNAP inh no acc inactive, PMI act hi M6P 2.5 and TNAP act hi DEA inactive.
C/C(=N\NC(N)=S)C1C2C3CC4C5CC(C42)C1C53 (configuration not stated) was read as PMI activator inactive, TNAP inh hi DEA inactive, TNAP inh no acc inactive, PMI act hi M6P inactive and TNAP act hi DEA inactive.
CN1C(=O)c2oc3ccccc3c(=O)c2C1c1ccncc1 (configuration not stated) was read as PMI activator inactive, TNAP inh hi DEA inactive, TNAP inh no acc inactive, PMI act hi M6P 2.3 and TNAP act hi DEA inactive.
Cc1c(C(=O)NCc2n[nH]c(=S)n2-c2ccc(F)cc2)cccc1[N+](=O)[O-] was read as PMI activator inactive, TNAP inh hi DEA inactive, TNAP inh no acc inactive, PMI act hi M6P inactive and TNAP act hi DEA inactive.
Screening Cc1cc(NN)nc(NS(=O)(=O)c2ccccc2)n1 returned PMI activator inactive, TNAP inh hi DEA inactive, TNAP inh no acc 50, PMI act hi M6P inactive and TNAP act hi DEA inactive.
CCOc1cc(/C=C2\C(=O)N(c3nc(-c4ccc(Br)cc4)cs3)N=C2c2ccccc2)ccc1O was read as PMI activator inactive, TNAP inh hi DEA inactive, TNAP inh no acc inactive, PMI act hi M6P inactive and TNAP act hi DEA inactive.
CN(C)/C=C/c1oc2ccc(O)cc2c1[N+](=O)[O-] was read as PMI activator inactive, TNAP inh hi DEA 52, TNAP inh no acc inactive, PMI act hi M6P inactive and TNAP act hi DEA inactive.
CCCNC(=O)Nc1nnc(C2CC2)s1 was read as PMI activator inactive, TNAP inh hi DEA inactive, TNAP inh no acc inactive, PMI act hi M6P inactive and TNAP act hi DEA inactive.
Cc1cc(C)c2cc(C#N)c(NCCNC(=S)NCCCN3CCOCC3)nc2c1 was read as PMI activator inactive, TNAP inh hi DEA inactive, TNAP inh no acc inactive, PMI act hi M6P inactive and TNAP act hi DEA inactive.
Screening CC(=O)/C(=N\Nc1ccc(Cl)cc1)Sc1nnc(-c2ccccc2)n1-c1ccccc1 returned PMI activator inactive, TNAP inh hi DEA inactive, TNAP inh no acc inactive, PMI act hi M6P 2 and TNAP act hi DEA inactive.
Screening O=c1/c(=C\c2cc([N+](=O)[O-])cc([N+](=O)[O-])c2O)sc2nc3ccccc3n12 returned PMI activator inactive, TNAP inh hi DEA inactive, TNAP inh no acc inactive, PMI act hi M6P 2.4 and TNAP act hi DEA inactive.
O=C(CN1CCN(CCN2C(=O)c3cccc4cccc(c34)C2=O)CC1)c1ccc(Cl)cc1 was read as PMI activator inactive, TNAP inh hi DEA inactive, TNAP inh no acc inactive, PMI act hi M6P 2.6 and TNAP act hi DEA inactive.
For O=C(/C=C/c1ccccc1[N+](=O)[O-])NCc1ccc(Cl)cc1 the results were PMI activator inactive, TNAP inh hi DEA inactive, TNAP inh no acc inactive, PMI act hi M6P inactive and TNAP act hi DEA inactive.
For COc1cc(/C=C2\C(=O)N(c3ccc(NC(C)=O)cc3)N=C2c2ccccc2)ccc1O the results were PMI activator inactive, TNAP inh hi DEA inactive, TNAP inh no acc 55, PMI act hi M6P inactive and TNAP act hi DEA inactive.
CCC(=O)n1nc(-c2ccccc2)nc1N was read as PMI activator inactive, TNAP inh hi DEA inactive, TNAP inh no acc inactive, PMI act hi M6P inactive and TNAP act hi DEA inactive.
CCN1CCC(NC(=O)Nc2cc(Cl)ccc2OC)CC1 was read as PMI activator inactive, TNAP inh hi DEA inactive, TNAP inh no acc inactive, PMI act hi M6P inactive and TNAP act hi DEA inactive.
O=C1C2CC=CCC2C(=O)N1c1ccc(NCCc2ccccc2)c([N+](=O)[O-])c1 (configuration not stated) was read as PMI activator inactive, TNAP inh hi DEA inactive, TNAP inh no acc inactive, PMI act hi M6P inactive and TNAP act hi DEA inactive.
O=C1/C(=C\c2ccc(O)c(O)c2)C(c2ccccc2)=NN1c1ccccc1 was read as PMI activator inactive, TNAP inh hi DEA inactive, TNAP inh no acc 88, PMI act hi M6P inactive and TNAP act hi DEA inactive.
O=C(O)c1ccc(Nc2nc(-c3cccnc3)nc3ccccc23)cc1 was read as PMI activator inactive, TNAP inh hi DEA inactive, TNAP inh no acc inactive, PMI act hi M6P inactive and TNAP act hi DEA inactive.
Screening O=C1C2C3C=CC(C3)C2C(=O)N1c1n[nH]c(-c2ccccc2)n1 (configuration not stated) returned PMI activator inactive, TNAP inh hi DEA inactive, TNAP inh no acc 96, PMI act hi M6P inactive and TNAP act hi DEA inactive.
For O=C(CN1CCN(CCN2C(=O)c3cccc4cccc(c34)C2=O)CC1)c1ccc(F)cc1 the results were PMI activator inactive, TNAP inh hi DEA inactive, TNAP inh no acc inactive, PMI act hi M6P inactive and TNAP act hi DEA inactive.
`CSCCCNC(=S)N1CCc2ccccc2C1` gave PMI activator inactive, TNAP inh hi DEA inactive, TNAP inh no acc inactive, PMI act hi M6P inactive and TNAP act hi DEA inactive.
Screening Cc1cc(C)c2c(c1)[C@@H]1C=CC[C@@H]1[C@H](c1ccc(S(=O)(=O)N3CCOCC3)cc1)N2 returned PMI activator inactive, TNAP inh hi DEA inactive, TNAP inh no acc inactive, PMI act hi M6P 2.2 and TNAP act hi DEA inactive.
For Cc1ccc(S(=O)(=O)NNC(=O)CCC(=O)Nc2ccccc2)cc1 the results were PMI activator inactive, TNAP inh hi DEA inactive, TNAP inh no acc inactive, PMI act hi M6P inactive and TNAP act hi DEA inactive.

Assay outcomes deposited in PubChem by Sanford-Burnham Center for Chemical Genomics.
